Reference: publication PMC5383082 (International Journal of Nanomedicine, 2017)

Key:
HeLa cells [1] = assay: MTT cytotoxicity assay; format: cell-based
Method in brief: (§1)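 Cells kept in folate-free medium were seeded at 5×10^3 per well and grown 24 h. They were then exposed for 2 h at 37°C to serial dilutions of 1.56–25.00 μg/mL DOX equivalent, followed by 72 h in drug-free DMEM. MTT (5 mg/mL stock) was added for 4 h, formazan was dissolved in DMSO and absorbance read at 490 nm. Five parallel experiments; mean ± SD.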

KB cells [2] = assay: MTT cytotoxicity assay; format: cell-based
Method in brief: as §1

HeLa cells [3] = assay: Apoptosis assay; format: cell-based; conditions: 3 μg/mL DOX
Method in brief: (§2)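 HeLa or KB cells were seeded at 4×10^5 per well, cultured 24 h, then exposed to conjugates at 3 μg/mL DOX for 24 h at 37°C. For receptor blocking, 1 mM free folate was added before the drug. Trypsinized and floating cells were pooled and stained with annexin V-FITC/PI. 20,000 cells per sample were analysed by flow cytometry, with FSC/SSC gating to exclude debris. Q2 was scored as late and Q4 as early apoptosis. Mean ± SD, three independent experiments.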

[4] = Tissue distribution of DOX after intravenous injection; format: in vivo; conditions: mice, i.v. 5 mg/kg, compared with free DOX
Method in brief: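 Male Kunming mice (~25 g, 6–8 weeks) received 5 mg/kg DOX equivalent intravenously. Heart, liver, spleen and kidney were collected at 30 min and 3 h. Tissue was homogenized in ethanol/HCl/water and centrifuged at 12,000 rpm for 15 min. DOX in the supernatant was measured by fluorescence spectrophotometry. n=4; mean ± SD.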

[5] = Pharmacokinetic analysis of plasma DOX after intravenous injection; format: in vivo; conditions: Kunming mice, i.v. 5 mg/kg DOX, noncompartmental
Subcutaneous KB tumors = assay: KB xenograft tumor mouse model; format: in vivo, BALB/c nude mice; conditions: KB xenograft nude mice, single i.v. dose 8 mg/kg DOX
Method in brief: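 Female BALB/c nude mice (6–8 weeks, 16–18 g) were inoculated subcutaneously in the front armpit with 2.5×10^6 KB cells. Once tumors were established, mice got a single tail-vein injection of 8 mg/kg DOX equivalent; saline served as control. Tumors were measured every 4 days, with volume = length × width² × 0.52. Body weight was recorded every 4 days and survival was followed. n=6 per group; mean ± SD.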

KB cells [6] = assay: Apoptosis assay; format: cell-based; conditions: 3 μg/mL DOX
Method in brief: as §2

KB cells [7] = assay: Cellular uptake; format: cell-based
Method in brief: (§3)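 Cells were grown 48 h in folate-free RPMI 1640, then given conjugates at 5 μg/mL DOX for 1 h at 37°C. For blocking, 1 mM free folate was added before the conjugates. For microscopy, monolayers were rinsed 3× with PBS, fixed in 4% paraformaldehyde for 15 min and imaged by fluorescence at equal exposure. For flow cytometry, 3×10^5 trypsinized cells per tube received the same treatment and were rinsed before reading.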

HeLa cells [8] = assay: Cellular uptake; format: cell-based
Method in brief: as §3

[9] = 2 h drug incubation then 72 h culture, DOX concentration, mean ± SD

With “folate-polyethylene glycol-immunoglobulin G-doxorubicin [FA-PEG-IgG-DOX]” the “IC50 as fraction of that of IgG-DOX” value (HeLa cells [1]) was “about 1/8”, the “antitumor activity, times higher than IgG-DOX” value (HeLa cells [1]) was “at least 8 times” and the IC50 (HeLa cells [1]; [9]) was 3.22 ± 0.9 mg/L. The “IC50 as fraction of that of IgG-DOX” value (KB cells [2]) was “about 1/12”, the “antitumor activity, times higher than IgG-DOX” value (KB cells [2]) was “at least 8 times” and the IC50 (KB cells [2]; [9]) was 1.78 ± 0.4 mg/L. The “proapoptotic effect after pretreatment with 1 mM folate” value (HeLa cells [3]) was “significantly diminished”, the “DOX concentration in the heart” value [4] was “at the same level with that following free DOX injection” and the “AUC(0–∞)” value [5] was 992.943 μg/mL⋅h. The CLz [5] was 0.19 mL/day/kg, the Cmax [5] was 0.225275 µg/mL and the Vz [5] was 0.070 L/kg. The body weight change (Subcutaneous KB tumors) was “minor body weight reduction”, the “survival of treated mice” value (Subcutaneous KB tumors) was “prolonged the survival of treated mice compared with DOX” and the “tumor growth from day 12 to day 25” value (Subcutaneous KB tumors) was “maintained a very low growth rate”. For the same substance, the “average tumor size at day 25 after injection” value (Subcutaneous KB tumors; day 25) was 553 mm^3, the “proapoptotic effect after pretreatment with 1 mM folate” value (KB cells [6]) was “significantly diminished” and the “fluorescence intensity (microscopy)” value (KB cells [7]; 5 μg/mL DOX, 1 h, 37°C) was “apparently higher than IgG-DOX”. The “uptake after 1 mM folate pretreatment (microscopy)” value (KB cells [7]; 1 mM folate pretreatment) was “could be blocked”, the “fluorescence intensity (microscopy)” value (HeLa cells [8]; 5 μg/mL DOX, 1 h, 37°C) was “apparently higher than IgG-DOX” and the “uptake after 1 mM folate pretreatment (microscopy)” value (HeLa cells [8]; 1 mM folate pretreatment) was “could be blocked”.
